According to publication PMC3831721 (Indian Journal of Pharmaceutical Sciences, 2013):

Test system: Sprague Dawley rats
Test: Antiinflammatory activity, carrageenan hind paw edema method
Assay type: in vivo
Conditions: rat, oral, equivalent to 20 mg/kg
Outline: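 Sprague Dawley rats (100-200 g), six per group (3 male, 3 female). Test compound given orally in 1% sodium CMC suspension, equivalent to 20 mg/kg; controls received 1% CMC only. After 30 min, 0.1 ml 1% w/v carrageenan in normal saline injected into the right hind paw plantar surface. Paw volume measured by plethysmometer before dosing and at 0.5, 1, 2, 4 and 6 h. %inhibition = (1−Vt/Vc)×100, using mean relative volume change.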

SMILES: CCc1cccc2c3c([nH]c12)C(CC)(CC(=O)O)OCC3 (racemic) [EC, (RS)-2-(1,8-Diethyl-4,9-dihydro-3H-pyrano[3,4-b]indol-1-yl) acetic acid]
- Antiinflammatory activity (6 h) Inhibition of edema (%): 81.9%
